Measurements taken from ChEMBL document CHEMBL6134900 (J Med Chem, 2025).
Activity calls are given as the source filed them. The rule behind the calls is not given here.

How the values were obtained:
[1] = molecular target: T1, Protein cereblon/SWI/SNF-related matrix-associated actin-dependent regulator of chromatin subfamily A member 2 (Homo sapiens, UniProt P51531+Q96SW2); experiment: PROTAC activity at CRBN/SMARCA2 in human H322 cells harboring SMARCA4 mutant assessed as induction of SMARCA2 degradation at 0.1 uM in presence of MLN4924 by immunoblot analysis; format: cell-based
[2] = Drug metabolism in mouse liver microsomes assessed as N-dealkylation mediated 2-(6-amino-5-(4-(3-fluoro-4-(piperazin-1-yl)benzyl)piperazin-1-yl)pyridazin-3-yl)phenol metabolite formation at 10 uM incubated for 60 mins by LC-UV-HRMS analysis; format: ADME, Microsome; settings: 1 h
How it was run: (§1)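 Compound at 10 μM incubated with mouse liver microsomes at 37 °C for 60 min. Metabolites detected by LC-UV-HRMS, structures proposed from MS and MS2 data, and each metabolite given as a percentage.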

[3] = Drug metabolism in mouse liver microsomes assessed as hydrolysis mediated M3 metabolite formation at 10 uM incubated for 60 mins by LC-UV-HRMS analysis; format: ADME, Microsome; settings: 1 h; how it was run: as §1
[4] = Toxicity in female athymic nude mouse xenografted with human HCC515 cells harboring SMARCA4 mutant assessed as change in body weight at 5 mg/kg, po administered once daily via gavage for 19 days relative to control; format: organism-based; settings: in vivo, 456 h, time 19 day
How it was run: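 Cells (H1568 2 × 10^6, H2023 10 × 10^6, HCC515 5 × 10^6) in PBS:Matrigel 1:1, 200 μL, injected subcutaneously into flanks of 6–8-week-old females. Randomized at mean tumor volume 60 mm3 (H1568) or <200 mm3 (others). Dosed in 0.5% methylcellulose + 0.2–1% Tween-80, sonicated on ice. Caliper tumor volume and body weight tracked, mean ± SEM.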

[5] = molecular target: T1, Protein cereblon/SWI/SNF-related matrix-associated actin-dependent regulator of chromatin subfamily A member 2; experiment: PROTAC activity at CRBN/SMARCA2 in human NCI-H1792 cells harboring wild type SMARCA4 assessed as reduction in SMARCA2 protein level at 20 nM incubated for 24 hrs by TMT mass spectrometric analysis; format: cell-based
[6] = AUC (0 to infinity) in male CD-1 (ICR) mouse at 25 mg/kg, po measured up to 24 hrs by LC-MS/MS analysis; format: ADME, organism-based; settings: in vivo
How it was run: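 Single 25 mg/kg dose. IP vehicle was 5% DMSO/5% solutol/90% water at 1.25 mg/mL, final pH 4.39, clear solution. Oral vehicle was 0.5% methylcellulose/0.2% Tween 80 in water, opaque suspension. Plasma sampled at 0.25, 0.5, 1, 2, 4, 8 and 24 h. Plasma protein-precipitated with internal standard in acetonitrile, then LC-MS/MS. n = 3 mice per time point, mean.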

[7] = Drug metabolism in mouse liver microsomes assessed as mono-oxygenation and N-dealkylation mediated M2 metabolite formation at 10 uM incubated for 60 mins by LC-UV-HRMS analysis; format: ADME, Microsome; settings: 1 h; how it was run: as §1
[8] = In vivo PROTAC activity at CRBN/SMARCA2 in female athymic nude mouse xenografted with human NCI-H2030 cells harboring SMARCA4 mutant assessed as SMARCA2 degradation at 5 mg/kg, po administered once daily via gavage for 17 days by Western blotting analysis relative to control; format: functional; settings: time 17 day
How it was run: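 H2030 cells (10 × 10^6, PBS/Matrigel 1:1) implanted subcutaneously in the flank of female nude mice. Randomised below 200 mm3. 5 mg/kg or vehicle given by oral gavage once daily for 17 days in 10% DMSO/40% PEG300/1% Tween-80/49% saline. Tumours collected 24 h after dosing. SMARCA2 measured by Western blot against β-actin, relative to vehicle.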

[9] = molecular target: Transcriptional coactivator YAP1 (Homo sapiens) (UniProt P46937); experiment: Induction of YAP1 phosphorylation at S127 residue in human H322 cells harboring SMARCA4 mutant at 1 uM incubated for 96 hrs by immunoblot analysis; format: cell-based; settings: filed as activator
Chain of Transcriptional coactivator YAP1 (Homo sapiens) (P46937 whole entry): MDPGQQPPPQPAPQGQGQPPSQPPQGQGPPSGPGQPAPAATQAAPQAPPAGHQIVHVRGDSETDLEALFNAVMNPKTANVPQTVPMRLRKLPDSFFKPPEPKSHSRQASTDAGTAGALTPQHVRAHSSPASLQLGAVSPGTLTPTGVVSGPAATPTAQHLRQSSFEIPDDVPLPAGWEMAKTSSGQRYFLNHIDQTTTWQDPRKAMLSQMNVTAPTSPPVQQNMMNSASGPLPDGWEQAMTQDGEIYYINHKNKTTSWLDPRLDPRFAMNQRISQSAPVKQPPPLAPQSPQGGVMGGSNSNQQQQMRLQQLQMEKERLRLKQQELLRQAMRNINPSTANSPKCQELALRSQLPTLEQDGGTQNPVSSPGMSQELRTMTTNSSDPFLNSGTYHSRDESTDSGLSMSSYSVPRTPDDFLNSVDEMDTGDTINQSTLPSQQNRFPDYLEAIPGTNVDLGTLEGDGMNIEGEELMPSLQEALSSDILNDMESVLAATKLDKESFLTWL

[10] = molecular target: T1, Protein cereblon/SWI/SNF-related matrix-associated actin-dependent regulator of chromatin subfamily A member 2; experiment: PROTAC activity at CRBN/SMARCA2 in human H322 cells harboring SMARCA4 mutant assessed as induction of SMARCA2 degradation at 1 uM in presence of pomalidomide by immunoblot analysis; format: cell-based
[11] = molecular target: T1, Protein cereblon/SWI/SNF-related matrix-associated actin-dependent regulator of chromatin subfamily A member 2; experiment: PROTAC activity at CRBN/SMARCA2 in CRBN knockout human H322 cells harboring SMARCA4 mutant assessed as induction of SMARCA2 degradation at 1 uM by immunoblot analysis; format: cell-based
NCI-H2030 = experiment: Antitumor activity against human NCI-H2030 cells harboring KRAS G12C mutant/SMARCA4 mutant assessed as cell growth inhibition incubated for 7 days by Incucyte S3 analysis; format: functional, cell-based; settings: time 7.0 day
How it was run: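 H2030 cells plated at 500 per well and grown overnight at 37 °C. Treated with 3-fold dilutions of sotorasib, test agent, or both. Confluency imaged every 4 h for 7 days on IncuCyte S3. Synergy scored as Bliss/Lowe consensus, >10 taken as synergy.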

[12] = Drug concentration in C57BL/6 mouse plasma at 80 mg/kg, po administered once daily for 3 days and measured at 24 hrs post last dose; format: ADME, organism-based; settings: time 3 day
How it was run: (§2)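 Oral dosing once daily for 3 days: 5–80 mg/kg in C57BL/6 mice, 10–80 mg/kg in CrbnI391V mice. Euthanized 24 h after last dose. Plasma drug level measured. Spleen SMARCA2 by Western blot against actin loading control, relative to vehicle.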

[13] = Drug concentration in CRBN I391V mutant mouse plasma at 80 mg/kg, po administered once daily for 3 days and measured at 24 hrs post last dose; format: ADME, organism-based; settings: time 3 day; how it was run: as §2
[14] = Drug metabolism in mouse liver microsomes assessed as Mono-oxygenation mediated M2 metabolite formation at 10 uM incubated for 60 mins by LC-UV-HRMS analysis; format: ADME, Microsome; settings: 1 h; how it was run: as §1
[15] = In vivo PROTAC activity at CRBN/SMARCA2 in female athymic nude mouse xenografted with human NCI-H1568 cells harboring SMARCA4 mutant assessed as SMARCA2 degradation at 40 mg/kg, po administered once daily via gavage for 13 days by Western blotting analysis relative to control; format: functional; settings: time 13 day
How it was run: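 H1568 cells (2 × 10^6, PBS/Matrigel 1:1) implanted subcutaneously in the flank of female nude mice aged 6–8 weeks. Randomised at about 60 mm3 tumour volume. 40 mg/kg or vehicle given by oral gavage once daily for 13 days in 0.5% methylcellulose/Tween-80, sonicated. Tumours collected 24 h after dosing. SMARCA2 measured by Western blot against β-actin, relative to vehicle.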

[16] = molecular target: T1, Protein cereblon/SWI/SNF-related matrix-associated actin-dependent regulator of chromatin subfamily A member 2; experiment: PROTAC activity at CRBN/SMARCA2 in human H322 cells harboring SMARCA4 mutant assessed as induction of SMARCA2 degradation at 1 uM in presence of Gen-1 by immunoblot analysis; format: cell-based
[17] = In vivo PROTAC activity at CRBN I391V mutant/SMARCA2 in mouse assessed as SMARCA2 degradation in spleen at 10 to 80 mg/kg, po administered once daily for 3 days and measured at 24 hrs post last dose by Western blotting analysis relative to control; format: functional; settings: dose 10-80 mg/kg, time 3 day
How it was run: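 CrbnI391V mice given 10, 20, 40 or 80 mg/kg or vehicle orally once daily for 3 days. Euthanised 24 h after the last dose. Spleen SMARCA2 measured by Western blot with actin as loading control, relative to vehicle. Plasma drug level measured at the same time.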

Q: Which Activity [1] does the source give for `Nc1nnc(-c2ccccc2O)cc1N1CCN(Cc2ccc(N3CCN(CCOc4cccc5c4C(=O)N(C4CCC(=O)NC4=O)C5=O)CC3)c(F)c2)CC1` (stereo not drawn) here?
A: Its Activity is “inactive”.

Q: And the Drug metabolism [2]?
A: The Drug metabolism was “metabolite_detected”.

Q: What about the Drug metabolism [3] of the same compound?
A: Its Drug metabolism is “metabolite_detected”.

Q: What about the Activity [4] of the same compound?
A: The Activity was less than 20%.

Q: What about the Activity [5] of the same compound?
A: Its Activity is “Active”.

Q: And the AUC [6]?
A: Its AUC is 5122 ng·h/mL.

Q: And the Drug metabolism [7]?
A: The Drug metabolism was “metabolite_detected”.

Q: What about the Activity [8] of the same compound?
A: The Activity was 40%.

Q: For `Nc1nnc(-c2ccccc2O)cc1N1CCN(Cc2ccc(N3CCC(CN4CCN(c5ccc6c(c5)C(=O)N(C5CCC(=O)NC5=O)C6=O)CC4)CC3)c(F)c2)CC1` (stereo not drawn), which Activity [9] is on record?
A: The Activity was “Active”.

Q: And the Activity [10]?
A: The Activity was “inactive”.

Q: What about the Activity [11] of the same compound?
A: The Activity was “inactive”.

Q: What about the Activity (NCI-H2030) of the same compound?
A: Its Activity is “Active; Minimal Inhibition Observed”.

Q: What about the concentration at 72 h [12] of the same compound?
A: The concentration at 72 h was 1880 nM.

Q: What about the concentration at 72 h [13] of the same compound?
A: Its concentration at 72 h is 2450 nM.

Q: What about the Drug metabolism [14] of the same compound?
A: Its Drug metabolism is “metabolite_detected”.

Q: What about the Activity [15] of the same compound?
A: Its Activity is 50%.

Q: And the Activity [16]?
A: Its Activity is “inactive”.

Q: What about the Activity [17] of the same compound?
A: The Activity was 11%.
